Experimental data taken from ChEMBL document CHEMBL4811241, “Revisiting Pyrazolo[3,4-d]pyrimidine Nucleosides as Anti-Trypanosoma cruzi and Antileishmanial Agents” (J Med Chem, 2021).

Assays:
CYP450 [1] = assay: Metabolic stability of the compound in mouse liver microsomes S9 fraction assessed as CYP450-mediated metabolism by measuring parent compound remaining at 5 uM measured after 60 mins in presence of NADPH by UPLC-MS analysis; assay type: ADME, subcellular; settings: read-out: Stabilty
Outline: (§1)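 Compound at 5 μM with 0.5 mg/mL male mouse or pooled human liver microsomes in potassium phosphate buffer; reaction started with 1 mM NADPH. Samples taken at 0, 15, 30 and 60 min and quenched in cold acetonitrile with internal standard. Parent remaining quantified by UPLC-MS/MS in MRM mode and given as % of the 0 min value.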

Trypanosoma cruzi [2] = assay: Antitrypanosomal activity against nifurtimox-sensitive Trypanosoma cruzi Tulahuen CL2 infected in Swiss mouse peritoneal macrophages assessed as inhibition of parasite growth measured after 7 days in presence of ABC transporter inhibitor, probenecid by spectrophotometric analysis; assay type: functional, organism-based; settings: Tulahuen CL2, Peritoneal macrophage, 168 h
Outline: (§2)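 Macrophage-hosted 7-day assay read with CPRG at 540 nm, with compound given together with an ABC transporter inhibitor: cyclosporine A 2 μM, probenecid 700 μM or verapamil 8 μM. IC50 from % reduction versus infected controls.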

[3] = Cytotoxicity against Swiss mouse peritoneal macrophages assessed as cell detachment, lysis and granulation measured after 5 days by microscopic analysis; assay type: cell-based, Peritoneal macrophage; settings: time 5 day
Outline: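 Scored within the Leishmania macrophage assay over 5 days: detachment, lysis and granulation judged semi-quantitatively by microscopy across at least 500 cells. CC50 derived from % reduction in normal cells versus untreated wells.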

[4] = Cytotoxicity against Swiss Webster mouse 3D cardiomyocytes assessed as reduction in cell viability measured after 48 hrs by PrestoBlue assay; assay type: tissue-based, Cardiac Muscle Cell
Outline: (§3)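 Mouse embryo heart cells as monolayer (2D) or 3D aggregates (25 × 10³ cells/well on 1% agarose). Uninfected cultures exposed 48 h to rising concentrations. Morphology checked by light microscopy; viability read by PrestoBlue; CC₅₀ determined.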

[5] = Cytotoxicity against human MRC-5 SV2 cells assessed as reduction in cell growth measured after 3 days by resazurin dye based fluorometric analysis; settings: time 3 day
UGT [6] = molecular target: T1, UGT (Homo sapiens, UniProt O60656+O75310+O75795+P06133+P0DTE4+P0DTE5+P16662+P19224+P22309+P22310+P35503+P35504+P36537+P54855+Q6UWM9+Q9BY64+Q9HAW7+Q9HAW8+Q9HAW9); assay: Metabolic stability of the compound in human liver microsomes S9 fraction assessed as UGT-mediated metabolism by measuring parent compound remaining at 5 uM measured after 15 mins in presence of UDPGA by UPLC-MS analysis; assay type: ADME, subcellular; settings: read-out: Stabilty
Outline: (§4)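 Compound at 5 μM with 0.5 mg/mL male mouse or pooled human liver microsomes; reaction started with 2 mM UDPGA. Sampled at 0, 15, 30 and 60 min and quenched in cold acetonitrile with internal standard. Parent remaining measured by UPLC-MS/MS (MRM) as % of the 0 min value.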

Trypanosoma cruzi [7] = assay: Antitrypanosomal activity against nifurtimox-sensitive Trypanosoma cruzi Tulahuen CL2 infected in human MRC-5 SV2 cells assessed as inhibition of parasite growth measured after 7 days by spectrophotometric analysis; assay type: functional, organism-based; settings: Tulahuen CL2, MRC-5 SV2, 168 h
[8] = Cytotoxicity against Swiss Webster mouse 2D cardiomyocytes assessed as reduction in cell viability measured after 48 hrs by PrestoBlue assay; set-up: species or system Cardiac Muscle Cell; settings: read-out: LC50; outline: as §3
Trypanosoma cruzi [9] = assay: Antitrypanosomal activity against Trypanosoma cruzi strain Y bloodstream trypomastigotes infected in Swiss Webster mouse assessed as reduction in parasitemia at 2.5 mg/kg, po bid for 5 days treatment started at 6 days post-infection in presence of 10 mg/kg, po Benznidazole by light microscopic analysis; assay type: functional; settings: 120 h, time 5 day
Outline: (§5)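 Male Swiss Webster mice, 18–20 g, six per group; only mice with detectable parasitemia treated. Oral gavage for 5 consecutive days (6–10 dpi); test compound given b.i.d. in 10% Tween 80, benznidazole once daily, formulations freshly prepared. Parasitemia counted by light microscopy in 5 μL blood; mortality checked daily to 34 dpi.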

Trypanosoma cruzi [10] = assay: Antitrypanosomal activity against nifurtimox-sensitive Trypanosoma cruzi Tulahuen CL2 infected in Swiss mouse peritoneal macrophages assessed as inhibition of parasite growth measured after 7 days by spectrophotometric analysis; assay type: functional, organism-based; settings: Tulahuen CL2, Peritoneal macrophage, 168 h
Trypanosoma cruzi [11] = assay: Antitrypanosomal activity against Trypanosoma cruzi strain Y bloodstream trypomastigotes infected in Swiss Webster mouse assessed as reduction in parasitemia at 25 mg/kg, po bid for 5 days treatment started at 6 days post-infection and measured at 8 days post-infection by light microscopic analysis; assay type: functional; settings: 48 h, time 2 day; outline: as §5
[12] = Toxicity in Swiss webster mouse infected with Trypanosoma cruzi Y trypomastigotes assessed as animal survival at 2.5 to 25 mg/kg, po bid for 5 days treatment started at 6 days post-infection and measured at 34 days post-infection; assay type: organism-based; settings: in vivo, dose 2.5-25 mg/kg, time 29 day
Outline: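 Male Swiss Webster mice (18−20 g, 4−5 weeks) were infected i.p. with 10⁴ Y-strain bloodstream trypomastigotes from a donor mouse. Only mice with detectable parasitemia were treated, in groups of six. Oral gavage was given on days 6–10 post-infection, b.i.d. or q.d. as listed, in 10% Tween 80 vehicle, freshly prepared. Infected vehicle controls were included. Mortality was checked daily to 34 dpi as cumulative percentage.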

CYP450 [13] = assay: Metabolic stability of the compound in mouse liver microsomes S9 fraction assessed as CYP450-mediated metabolism by measuring parent compound remaining at 5 uM measured after 30 mins in presence of NADPH by UPLC-MS analysis; assay type: ADME, subcellular; settings: read-out: Stabilty; outline: as §1
CYP450 [14] = molecular target: T2, CYP450 (Homo sapiens, UniProt P04798+P05177+P05181+P08684+P10632+P10635+P11509+P11712+P13584+P20813+P20815+P20853+P24462+P24903+P33260+P33261+P51589+P78329+P98187+Q02928+Q08477+Q16678+Q16696+Q5TCH4+Q6VVX0+Q7Z449+Q8TAV3+Q96SQ9+Q9HB55); assay: Metabolic stability of the compound in human liver microsomes S9 fraction assessed as CYP450-mediated metabolism by measuring parent compound remaining at 5 uM measured after 15 mins in presence of NADPH by UPLC-MS analysis; assay type: ADME, subcellular; settings: read-out: Stabilty; outline: as §1
CYP450 [15] = molecular target: T2, CYP450; assay: Metabolic stability of the compound in human liver microsomes S9 fraction assessed as CYP450-mediated metabolism by measuring parent compound remaining at 5 uM measured after 60 mins in presence of NADPH by UPLC-MS analysis; assay type: ADME, subcellular; settings: read-out: Stabilty; outline: as §1
UGT [16] = molecular target: T1, UGT; assay: Metabolic stability of the compound in human liver microsomes S9 fraction assessed as UGT-mediated metabolism by measuring parent compound remaining at 5 uM measured after 30 mins in presence of UDPGA by UPLC-MS analysis; assay type: ADME, subcellular; settings: read-out: Stabilty; outline: as §4
Trypanosoma cruzi [17] = assay: Antitrypanosomal activity against nifurtimox-sensitive Trypanosoma cruzi Tulahuen CL2 infected in Swiss mouse peritoneal macrophages assessed as inhibition of parasite growth measured after 7 days in presence of ABC transporter inhibitor, verapamil by spectrophotometric analysis; assay type: functional, organism-based; settings: Tulahuen CL2, Peritoneal macrophage, 168 h; outline: as §2
Trypanosoma cruzi [18] = assay: Antitrypanosomal activity against Trypanosoma cruzi strain Y bloodstream trypomastigotes infected in Swiss Webster mouse assessed as reduction in parasitemia at 0.25 to 2.5 mg/kg, po bid for 5 days treatment started at 6 days post-infection by light microscopic analysis; assay type: functional; settings: dose 0.25-2.5 mg/kg, time 5 day; outline: as §5

Structure (SMILES): Nc1ncnc2c1c(-c1ccc(Cl)cc1)nn2[C@@H]1O[C@H](CO)[C@@H](O)[C@H]1O
- remaining at 1 h, 5 µM (CYP450 [1]): 108%
- IC50 (Trypanosoma cruzi [2]): > 64 µM
- CC50 at 120 h [3]: > 64 µM
- CC50 at 48 h [4]: 200 µM
- CC50 at 72 h [5]: > 64 µM
- remaining at 0.25 h, 5 µM (UGT [6]): 100%
- IC50 (Trypanosoma cruzi [7]): 320 nM
- CC50 at 48 h [8]: 500 µM
- inhibition in vivo at 2.5 mg/kg (Trypanosoma cruzi [9]): 71%
- IC50 (Trypanosoma cruzi [10]): > 64 µM
- inhibition in vivo at 25 mg/kg (Trypanosoma cruzi [11]): 99%
- survival at 696 h [12]: 83%
- remaining at 0.5 h, 5 µM (CYP450 [13]): 103%
- remaining at 0.25 h, 5 µM (CYP450 [14]): 102%
- remaining at 1 h, 5 µM (CYP450 [15]): 101%
- remaining at 0.5 h, 5 µM (UGT [16]): 106%
- IC50 (Trypanosoma cruzi [17]): > 64 µM
- inhibition (INH) (Trypanosoma cruzi [18]): 43%
